Vif imaging = blocks HIV Vif function | HEK293T cells, Vif self-association by quenched fluorescence, imaging, 24 h | inhibition, % at 7.49 µM | hit rate 0.35% among 340,000 | AID 602346; in the data active means inhibition above about 50%, passing the limit was not always enough; inconclusive means no clear call, values can overlap the other calls; inactive means below about 31%
MITF act = increases MITF-driven TRPM1 promoter luciferase signal; SK-MEL-5 TRPM1-promoter luciferase, 24 h; % of positive control, neutral wells = 0; activation, % at 12.5 µM; hit rate 0.75% among 300,000;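 active means mean activation of at least 80% with every replicate also reaching 80%; inconclusive means mean reaches 80% but some replicate falls short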;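 further: 0% = neutral control wells and 100% = parthenolide positive control wells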
XiGFP reactiv = X-chromosome reactivation activator; XiGFP mouse fibroblasts, % GFP-positive cells imaging, 3 d; cells co-treated with 5-aza-dC sensitizer; scaled so ellipticine positive control = 100%; activation, % at 7.58 µM; hit rate 0.055% among 360,000; AID 743238;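 active means mean normalized replicate activation at least 10% and every replicate at or above 10%; inconclusive means only one of the two criteria met; inactive means mean below 10% and not all replicates reach 10%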;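 further: 0% = median of on-plate neutral control wells and 100% = ellipticine 6 µM median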
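material = 68-5-11 XiGFP fibroblast line | medium = DMEM plus 5-aza-dC sensitizer | schedule = 3 days compound exposure | benchmarks = positive control ellipticine, 6 µM final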
Wnt bcat act = activators of Wnt/beta-catenin signaling; AID 743398; Wnt/beta-catenin reporter cell assay, activator, plate reader; activation, % at 9.35 µM; hit rate 1.2% among 300,000; in the data active means activation above about 30%, passing the limit was not always enough; inconclusive means no clear call, values can overlap the other calls;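 further: 0% = neutral control wells and 100% = positive control wells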
esBAF inh = blocks esBAF chromatin remodeling in mouse ES cells | AID 602393 | hit rate 2% among 350,000 | reporter increase, % at 12.5 µM | Bmi1-luciferase knock-in reporter, 24 h; 100% = twice the neutral-well signal; in the data active means activation above about 40%; inconclusive means no clear call, values can overlap the other calls;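 further: 0% = median of the plate's neutral control wells and 100% = double that signal; a rise in the Bmi1 reporter signal indicates esBAF inhibition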
* hit, by the source's call; ? = inconclusive; . = not tested or not shown; + = active, no number. In the library only some 2.6% were active in any assay of this set; here they are far more common.

SMILES	Vif imaging	MITF act	XiGFP reactiv	Wnt bcat act	esBAF inh
C[C@H](CO)N1C[C@H](C)[C@@H](CN(C)S(=O)(=O)c2cccs2)OCc2ccccc2-c2c(n(C)c3ccccc23)C1=O	.	.	0	.	-2
COc1ccc(C(=O)CC(=O)c2ccccc2)cc1	9	.	0	83*	70*
C#CCOCCOCCOCCNc1nc(N2CCN(C(=O)CCCCCCCCCCNC(=O)[C@H]([C@@H](C)CC)n3cc(CCCCCN)nn3)CC2)nc(N2CCN(C(=O)CCCCCCCCCCNC(=O)[C@H]([C@@H](C)CC)n3cc(CCCCN=C(N)N)nn3)CC2)n1	+	-97	.	.	-14
CCC1(c2ccccc2)NC(=S)N(c2ccc(C)cc2)N1 (centres undefined)	-2	13	0	2	45*
CC(C)c1cc2cc3ccc(=O)oc3cc2o1	-5	94*	0	-2	52*
CCOC(=O)CN1C(=O)S/C(=C/c2cc(C)n(-c3ccccn3)c2C)C1=O	1	53	.	.	45*
C[C@H](CO)N1C[C@H](C)[C@H](CN(C)C)Oc2ncc(-c3cccc(F)c3)cc2C1=O	.	.	1	.	-5
CC(C)NCCCCOc1cccc(Br)c1	18	6	0	-8	.
C[C@H](CO)N1C[C@H](C)[C@H](CN(C)S(=O)(=O)c2cn(C)cn2)Oc2ccc(NC(=O)Cc3cn(C)c4ccccc34)cc2C1=O	.	.	-1	.	-5
COc1ccc(NC(=O)Nc2cc(C)ccn2)cc1	-2	9	0	44*	-67
C/C=C/c1ccc(OCC(=O)Nc2cc(Cl)ccc2-n2cncn2)c(OC)c1	0	4	0	-2	.
CC(=O)c1cccc(OCC(=O)Nc2cc(Cl)ccc2-n2cncn2)c1	2	84*	0	0	.
Cc1noc(C)c1NC(=O)Nc1cccc2c1O[C@H](CN(C)C(=O)Nc1ccc(C(F)(F)F)cc1)[C@H](C)CN([C@H](C)CO)C2=O	.	.	0	.	0
CCC(=O)Oc1ccc(C(=O)Nc2ccc3c(c2)OCO3)cc1	-1	42	0	20	.
CCC(=O)N1CC2(CCN(C(=O)NC(C)C)CC2)c2c(n(C)c3cc(OC)ccc23)[C@@H]1CO	.	.	0	.	.
O=C(CCN1CCCCC1)N[C@@H]1CC[C@@H](CCNS(=O)(=O)c2ccccc2)O[C@@H]1CO	.	.	0	.	0
CCCOc1ccc2c3c(c(=O)oc2c1)CCCC3	-1	32	.	.	48*
O=C(Nc1nc2c(s1)CCCC2)Oc1ccccc1	.	14	.	.	4
Cc1cccc(C(=O)Nc2scc(-c3ccc(Br)cc3)c2C(=O)O)c1	-7	.	0	7	.
Cc1ccc(OCCn2c(=O)oc3ccc(C)cc32)cc1	5	14	0	2	20
COc1cccc(C#Cc2ccc([C@H]3[C@H](CO)N4C(=O)CN(C(C)=O)C[C@@H]34)cc2)c1	.	.	0	.	.
CCc1ccc(-c2cn3c(n2)SCC3)cc1	.	64	0	14	29
c1ccc(-n2ncc3c(N4CCCCC4)ncnc32)cc1	-12	-16	3	-2	-73
C[C@@H]1CN([C@H](C)CO)S(=O)(=O)c2ccc(-c3cncnc3)cc2O[C@H]1CN(C)C	.	.	0	.	-3
CCN1CCN(c2ncnc3c2cnn3-c2ccccc2)CC1	1	87*	0	-2	21
SMILES	Vif imaging	MITF act	XiGFP reactiv	Wnt bcat act	esBAF inh
O=C(COC(=O)c1ccc(O)cc1O)Nc1ccc2ccccc2c1	0	14	0	3	25
C[C@H]1CN([C@@H](C)CO)C(=O)c2cccc(NC(=O)C3CCOCC3)c2O[C@H]1CN(C)Cc1ccccc1	.	.	1	.	3
O=C(CSc1nc2ccccc2o1)NC(=O)NCc1ccco1	10	0	.	-1	-5
O=C(Nc1cccc(-c2ccc(N3CCOCC3)nn2)c1)c1cccc(Cl)c1	0	.	0	35*	71*
Cc1ccc(NC(=O)CC2SC(=O)N(c3ccccc3)C2=O)cc1 (centres undefined)	15	-11	.	33*	.
C=CCn1c(-c2cccs2)nc2ccccc21	2	19	.	-2	21
O=C(C[C@H]1C[C@H]2c3cc(NC(=O)CC4CC4)ccc3O[C@H]2[C@H](CO)O1)NCc1ccc(Cl)cc1	.	.	0	.	2
COc1ccc(OC)c(S(=O)(=O)N2Cc3ccccc3CC2C(=O)Nc2nccs2)c1 (centres undefined)	-1	40	.	.	51*
O=C(C[C@H]1C=C[C@@H](NC(=O)c2ccc3c(c2)OCO3)[C@@H](CO)O1)NCc1ccc(F)cc1	.	.	0	.	.
Cc1ccc(/C=C/C(=O)c2ccc(O)cc2)cc1	10	73	0	0	.
COCC(=O)N1C[C@@H](C)[C@H](OC)CN(C)C(=O)c2ccc(NC(=O)NC(C)C)cc2OC[C@@H]1C	.	.	1	.	-3
COC(=O)C[C@H]1CC[C@H]2[C@@H](COc3ccc(NS(=O)(=O)c4cccc(F)c4)cc3C(=O)N2C)O1	.	.	0	.	-7
CC(=O)N1[C@H](CO)[C@@H](c2ccccc2)C12CN(Cc1ccc(Cl)cc1)C2	.	.	0	.	.
C=CCOC(=O)/C(=C\c1ccccc1)NC(=O)c1ccc(C)cc1	-2	55	0	19	.
Cc1cc2nc(N3CCN(C(=O)c4ccco4)CC3)sc2cc1C	-26	116*	0	?	69*
COc1ccc(-c2ccc3sc4ccccc4c(=O)c3c2)cn1	0	50	0	39*	12
COc1ccc(NC(=O)c2cc(-c3ccccc3OC)on2)cc1	7	9	.	.	13
CCc1ccc2c(COC(=O)c3n[nH]c4ccccc34)cc(=O)oc2c1	-10	.	.	.	77*
C/C(=N\NC(=O)c1cc2ccccc2cc1O)c1ccccn1	5	-72	1	14	-55
COc1cc(/C=C2\SC(=O)N(CCNC(=O)c3sc4cc(F)ccc4c3Cl)C2=O)cc(OC)c1OC	63*	8	0	-2	-4
COc1cc2cc(CN(CCc3ccccc3C)C(=S)NCCCN3CCOCC3)c(=O)[nH]c2cc1OC	0	10	0	50*	.
CN1C(=O)c2cc(NC(=O)Nc3ccc(Cl)cc3)ccc2OC[C@H]2O[C@H](CC(=O)O)CC[C@H]21	.	.	0	.	3
COc1ccccc1-c1ccc(Nc2cccc(C(F)(F)F)c2)nn1	-1	21	.	.	45*
FC(F)Oc1ccc(NC(=S)NC2CCCCCCC2)cc1	-4	37	0	-3	47*
Cc1ccc(NC(=O)c2ccc3snnc3c2)cc1	-3	51	0	0	.
Cc1ccnc(NC(=O)Nc2ccc(Br)cc2Cl)c1	4	17	0	39*	.
